The results in this text go back to ChEMBL document CHEMBL4715713, “Novel anticancer oridonin derivatives possessing a diazen-1-ium-1,2-diolate nitric oxide donor moiety: Design, synthesis, biological evaluation and nitric oxide release studies” (Bioorg Med Chem Lett, 2016).

Counter-ions that a name gives are not always drawn.

For series [1], the system named is Bel-7402. Briefly: Antiproliferative activity against human Bel-7402 cells assessed as reduction in cell viability incubated for 72 hrs by MTT assay. The format is functional, cell-based. As to conditions: Bel-7402, 72 h. An outline of the steps:
(§1)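 Cells were exposed to a range of test concentrations for 72 h and viability was read by MTT. IC50 values were taken from the concentration-response data, and means ± SD are from n = 3.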
A general note: Tetrazolium assays rely on reduction of a dye to a coloured formazan, in cell work by metabolically active cells.

Series [2] deals with Bel-7402. Description: Antiproliferative activity against human Bel-7402 cells assessed as reduction in cell viability at 1 uM incubated for 72 hrs by MTT assay relative to control. The format is functional.
Series [3] concerns Bel-7402. Briefly: Antiproliferative activity against human Bel-7402 cells assessed as reduction in cell viability at 10 uM incubated for 72 hrs by MTT assay relative to control. Format: functional.
Series [4] in a line: Prodrug release in human Bel-7402 cells assessed as NO release by measuring increase in nitrite/nitrate production at 50 uM measured upto 24 hrs by Griess reagent based assay. Format: ADME, cell-based. As to conditions: bel-7402, 24 h. An outline of the steps:
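Bel-7402 cells were seeded at 15,000/mL and treated in triplicate with each compound at 50 µM for varying times. Nitrate/nitrite in the cell lysates was determined by the Griess assay. Values are the mean of three independent experiments.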

The test system of series [5] is A549. Briefly: Antiproliferative activity against human A549 cells assessed as reduction in cell viability incubated for 72 hrs by MTT assay. The format is functional, cell-based. Particulars: A549, 72 h. In a few lines: as §1
In series [6] the test system is HepG2. Briefly: Antiproliferative activity against human HepG2 cells assessed as reduction in cell viability incubated for 72 hrs by MTT assay. Particulars: HepG2, 72 h. The format is functional, cell-based. An outline of the steps:
as §1

Series [7] deals with HeLa. Briefly: Antiproliferative activity against human HeLa cells assessed as reduction in cell viability incubated for 72 hrs by MTT assay. The format is functional, cell-based. An outline of the steps:
as §1

For series [8], the system named is K562. Description: Antiproliferative activity against human K562 cells assessed as reduction in cell viability incubated for 72 hrs by MTT assay. Format: functional, cell-based. Particulars: K562, 72 h. In a few lines: as §1
In series [9] the test system is Bel-7402. Briefly: Induction of apoptosis in human Bel-7402 cells assessed as apoptotic cells at 2.5 uM incubated for 36 hrs by Annexin V-FITC and PI staining based flow cytometry analysis (reference value: 6.20%). Format: functional. Background: In flow cytometry, cells or beads pass a laser one at a time.
For series [10], the system named is Bel-7402. Description: Induction of cell cycle arrest in human Bel-7402 cells assessed as accumulation in G1 phase at 0.625 uM incubated for 36 hrs by PI staining based flow cytometry analysis (reference value: 74.01 %). Format: functional.
Series [11] concerns Bel-7402. Briefly: Induction of cell cycle arrest in human Bel-7402 cells assessed as accumulation in G2 phase at 0.625 uM incubated for 36 hrs by PI staining based flow cytometry analysis (reference value: 6.31 %). The format is functional.
Series [12] has as its system Bel-7402. Briefly: Induction of cell cycle arrest in human Bel-7402 cells assessed as accumulation in S phase at 0.625 uM incubated for 36 hrs by PI staining based flow cytometry analysis (reference value: 19.68 %). Format: functional.
The subject of series [13] is Bel-7402. Briefly: Induction of cell cycle arrest in human Bel-7402 cells assessed as accumulation in G1 phase at 1.25 uM incubated for 36 hrs by PI staining based flow cytometry analysis (reference value: 74.01 %). The format is functional.
In series [14] the test system is Bel-7402. Briefly: Induction of cell cycle arrest in human Bel-7402 cells assessed as accumulation in G2 phase at 1.25 uM incubated for 36 hrs by PI staining based flow cytometry analysis (reference value: 6.31 %). The format is functional.
For series [15], the system named is Bel-7402. Description: Induction of cell cycle arrest in human Bel-7402 cells assessed as accumulation in S phase at 1.25 uM incubated for 36 hrs by PI staining based flow cytometry analysis (reference value: 19.68 %). Format: functional.
Series [16] relates to Bel-7402. Description: Induction of cell cycle arrest in human Bel-7402 cells assessed as accumulation in G1 phase at 2.5 uM incubated for 36 hrs by PI staining based flow cytometry analysis (reference value: 74.01 %). Format: functional.
Series [17] has as its system Bel-7402. Description: Induction of cell cycle arrest in human Bel-7402 cells assessed as accumulation in G2 phase at 2.5 uM incubated for 36 hrs by PI staining based flow cytometry analysis (reference value: 6.31 %). The format is functional.
For series [18], the system named is Bel-7402. Description: Induction of cell cycle arrest in human Bel-7402 cells assessed as accumulation in S phase at 2.5 uM incubated for 36 hrs by PI staining based flow cytometry analysis (reference value: 19.68 %). The format is functional.
Series [19] deals with Bel-7402. Briefly: Induction of cell cycle arrest in human Bel-7402 cells assessed as increase in accumulation in S phase incubated for 36 hrs by PI staining based flow cytometry analysis. The format is functional. Particulars: dose 0.625-2.5 µM.
The test system of series [20] is Bel-7402. Description: Antiproliferative activity against human Bel-7402 cells assessed as reduction in cell viability incubated for 72 hrs in presence of O2-Chloromethyl-1-( morpholin -1-yl)diazen-1-ium-1,2-diolate by MTT assay. Particulars: Bel-7402, 72 h. Format: functional, cell-based.

As usually defined, the IC50 is the concentration at which inhibition is half-maximal. One may read the inhibition as the drop in the measured response relative to a control, in per cent.

Regarding `[O-]/[N+](=N\OCCl)N1CCOCC1`, the half-maximal inhibitory concentration (IC50) in series [1] was 24.6 µM.
On to `C=C1C(=O)[C@]23[C@H](OC(=O)CCCC(=O)OCO/N=[N+](\[O-])N4CCCC4)[C@H]1CC[C@H]2[C@@]12CO[C@@]3(O)[C@@H](O)[C@@H]1C(C)(C)CCC2=O`, for which the inhibition at 1 µM in series [2] was determined as 13.5%. Also, in series [3], the inhibition at 10 µM is 93.9%. In addition, in series [1], the IC50 was 17 µM. Moreover, in series [4], the Drug metabolism result is on record as “Metabolite_Detected”.
In the case of `C=C1C(=O)[C@]23[C@H](OC(=O)CCC(=O)OCO/N=[N+](\[O-])N4CCOCC4)[C@H]1CC[C@H]2[C@@]12CO[C@@]3(O)[C@@H](O)[C@@H]1C(C)(C)CC[C@@H]2OC(C)=O`, in [2], the inhibition at 1 µM came out at 85.8%. In addition, the inhibition at 10 µM in series [3] amounted to 94.5%. Further, the IC50 in series [1] worked out at 3.03 µM.
Regarding `C=C1C(=O)[C@]23[C@H](OC(=O)CCCC(=O)OCO/N=[N+](\[O-])N4CCCC4)[C@H]1CC[C@H]2[C@@]12CO[C@@]3(O)[C@@H](O)[C@@H]1C(C)(C)CC[C@@H]2O`, the inhibition at 1 µM in series [2] came out at 26.1%. Moreover, in series [3], the inhibition at 10 µM was found to be 93.4%. Also, in [1], the IC50 is 10.9 µM.
Taken in the same sequence, the figures for `C=C1C(=O)[C@]23[C@H](O)[C@H]1CC[C@H]2[C@@]12CO[C@]3(O)[C@@H](O)[C@@H]1C(C)(C)CC[C@@H]2O` [ORIDONIN] were 29.9%, 93.6% and 7.12 µM.
For `C=C1C(=O)[C@]23[C@H](OC(=O)CCC(=O)OCO/N=[N+](\[O-])N4CCOCC4)[C@H]1CC[C@H]2[C@@]12CO[C@@]3(O)[C@@H](O)[C@@H]1C(C)(C)CC[C@@H]2O`, the inhibition at 1 µM in series [2] came out at 88.5%. For the same compound, the inhibition at 10 µM in series [3] stood at 93.3%. Further, in series [1], the IC50 came out at 2.75 µM. Besides, the Drug metabolism entry in [4] is reported as “Metabolite_Detected”.
In the case of `C=C1C(=O)[C@]23[C@H](OC(=O)CCCC(=O)OCO/N=[N+](\[O-])N4CCOCC4)[C@H]1CC[C@H]2[C@@]12CO[C@@]3(O)[C@@H](O)[C@@H]1C(C)(C)CCC2=O`, in series [2], the inhibition at 1 µM worked out at 87.8%. Moreover, the inhibition at 10 µM in [3] amounted to 93.9%. Further, the IC50 in [1] is 1.84 µM; in series [5], 1.13 µM; in [6], 2.57 µM; in series [7], 2.46 µM; in series [8], 8.48 µM. Moreover, the Drug metabolism result in series [4] is reported as “Metabolite_Detected”. The Activity came to 51.91% in [9]; 68.47% in series [10]; 5.1% in series [11]; 26.42% in series [12]; 66.35% in series [13]; 3.66% in series [14]. Also, the Activity in series [15] was 29.99%; in series [16], 58.98%; in [17] it was 4.8%; in series [18] it was 36.22%; in series [19], “Dose-dependent effect”.
For `C=C1C(=O)[C@]23[C@H](OC(=O)CCC(=O)OCO/N=[N+](\[O-])N4CCCC4)[C@H]1CC[C@H]2[C@@]12CO[C@@]3(O)[C@@H](O)[C@@H]1C(C)(C)CC[C@@H]2O`, the inhibition at 1 µM in [2] was 15.9%. Moreover, the inhibition at 10 µM in [3] is 93.2%. Also, the concentration for half-maximal inhibition (IC50) in series [1] was found to be 13.3 µM. The Drug metabolism entry in series [4] is “Metabolite_Detected”.
In the case of `COc1cccc2c1C(=O)c1c(O)c3c(c(O)c1C2=O)C[C@@](O)(C(=O)CO)C[C@@H]3O[C@H]1C[C@H](N)[C@H](O)[C@H](C)O1` [DOXORUBICIN HYDROCHLORIDE], the IC50 in [1] is 0.83 µM.
As for `C=C1C(=O)[C@]23[C@H](OC(=O)CCCC(=O)OCO/N=[N+](\[O-])N4CCOCC4)[C@H]1CC[C@H]2[C@@]12CO[C@@]3(O)[C@@H](O)[C@@H]1C(C)(C)CC[C@@H]2O`, the inhibition at 1 µM in series [2] is 83.8%. Also, the inhibition at 10 µM in series [3] came to 92.7%. For the same compound, the IC50 in [1] worked out at 2.53 µM.
Taken in the same sequence, the figures for `C=C1C(=O)[C@]23[C@H](OC(=O)CCC(=O)OCO/N=[N+](\[O-])N4CCCC4)[C@H]1CC[C@H]2[C@@]12CO[C@@]3(O)[C@@H](O)[C@@H]1C(C)(C)CCC2=O` were 24.2%, 93.6% and 14.6 µM.
Consider `C=C1C(=O)[C@]23[C@H](OC(=O)CCC(=O)OCO/N=[N+](\[O-])N4CCOCC4)[C@H]1CC[C@H]2[C@@]12CO[C@@]3(O)[C@@H](O)[C@@H]1C(C)(C)CCC2=O`, for which the inhibition at 1 µM in [2] is 71.3%. The inhibition at 10 µM in series [3] worked out at 93.1%. Further, the IC50 in series [1] came to 3.26 µM.
As for `C=C1C(=O)[C@]23[C@H](OC(=O)CCC(=O)O)[C@H]1CC[C@H]2[C@@]12CO[C@@]3(O)[C@@H](O)[C@@H]1C(C)(C)CCC2=O`, the IC50 in series [1] was 9.07 µM; in [20], 5.28 µM.
